EBI2 block: EBI2 receptor antagonists, beta-arrestin recruitment, primary screen, cell-based, luminescence, 7a,25-OHC stimulation, uHTS. inhibition, % at 5 µM. AID 651636, 2012. 7a,25-OHC stimulated. G-protein coupled receptor 183 (Homo sapiens), P32249. 0.81% of 360,000 active; in the data active = inhibition above about 38%;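 note: enzyme fragment complementation signal reports receptor beta-arrestin coupling in cells; 0% = agonist plus DMSO wells and 100% = wells without agonist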
Target sequence (P32249 whole entry, looked up, the tested form may be a part): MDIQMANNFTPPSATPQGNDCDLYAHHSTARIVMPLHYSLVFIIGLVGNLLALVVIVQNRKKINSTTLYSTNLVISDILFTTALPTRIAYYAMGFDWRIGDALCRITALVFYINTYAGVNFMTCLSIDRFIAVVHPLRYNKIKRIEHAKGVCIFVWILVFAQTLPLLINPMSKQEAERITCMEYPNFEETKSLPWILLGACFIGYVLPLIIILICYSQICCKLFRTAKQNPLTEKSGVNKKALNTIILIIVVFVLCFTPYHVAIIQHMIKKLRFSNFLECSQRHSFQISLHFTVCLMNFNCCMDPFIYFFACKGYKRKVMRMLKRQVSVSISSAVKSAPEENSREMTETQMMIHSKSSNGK
CXCR6 block: CXCR6 receptor inhibitors, primary screen, cell-based, beta-arrestin, luminescence, CHO-K1 PathHunter, 1536-well. C-X-C chemokine receptor type 6 (Homo sapiens), O00574. inhibition, % at 20 µM. 0.36% of 360,000 active. AID 602244, 2012; in the data active = inhibition above about 34%, passing the limit was not always enough;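 note: antagonist mode with CXCL16 agonist at 10 nM final; 0% = 10 nM CXCL16 with DMSO and 100% = unstimulated wells without agonist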
APJ antagonist: antagonists of human apelin receptor APJ, primary screen, CHO-K1 cells, beta-arrestin complementation, luminescence; P35414; inhibition, % at 20 µM; 0.32% of 330,000 active; AID 2521, 2010;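 active = inhibition above about 40% at 20 µM, limit read from the data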;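 note: cells challenged with 10 nM apelin-13 agonist together with compound; plate controls were apelin-13 plus DMSO wells for no effect and DMSO wells lacking apelin-13 for full effect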
CCR6 antag: CCR6 receptor antagonists, primary screen, cell-based, CHO-K1, luminescence, beta-arrestin, uHTS; C-C chemokine receptor type 6 (Homo sapiens), P51684; CHO-K1 CCR6 PathHunter beta-arrestin, CCL20-stimulated; inhibition, % at 20 µM; 0.49% of 340,000 active; AID 493098, 2011;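 active = compounds whose inhibition of the agonist-driven luminescence signal at 20 µM reaches about 50%, limit read from the data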;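 note: cells stimulated with CCL20 at 14 nM final; plate controls were DMSO with CCL20 for no effect and DMSO without agonist for full effect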
APJ ag: agonists of human apelin receptor APJ, primary screen, CHO-K1 cells, PathHunter beta-arrestin, luminescence | P35414 | 0% DMSO wells, 100% apelin | activation, % at 20 µM | 0.11% of 330,000 active;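 active = activation more than six SD over the plate average, tested at 20 µM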;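 note: 0% = DMSO alone and 100% = apelin-13 at 10 nM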
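Test system: CHO-K1 APJ beta-arrestin complementation cell line | Compound: Single test compound dose, 20 µM final, 1% DMSO | Incubation: Compound 90 min 25 °C, reagent 1 h | Measured by: beta-gal luminescence | Read-out basis: APJ–arrestin association signal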
APJ antag confirm: APJ antagonists blocking beta-arrestin recruitment, confirmation, cell-based, luminescence, single concentration, uHTS hits; shares compounds with APJ antagonist; antagonist mode; inhibition, % at 20 µM; 66% of 950 active; AID 2766, 2010; in the data active = inhibition above about 50%
Numbers without * were called inactive. In the library only some 1.5% were active in any assay of this set; here they are far more common.

Results for CN(C)c1ccc(N=Nc2ccc(S(=O)(=O)O)cc2)c2ccccc12 ?
EBI2 block: 12; CXCR6 block: 42*; APJ antagonist: 41*; CCR6 antag: 62*; APJ ag: -8; APJ antag confirm: 92*

How did COc1ccc(Nc2nc(Nc3ccc(OC)cc3)nc(-n3[nH]c(=O)c(C)c3C)n2)cc1 do in these assays?
EBI2 block: -10; CXCR6 block: 15; APJ antagonist: 58*; CCR6 antag: 34; APJ ag: -6; APJ antag confirm: 33

How did Cc1nn(CCC(=O)NNC(=S)Nc2ccccc2)c(C)c1Br do in these assays?
EBI2 block: 5; CXCR6 block: 8; APJ antagonist: 47*; CCR6 antag: 27; APJ ag: -12; APJ antag confirm: 100*

What do the screens show for `CCCCn1nnnc1C(CC)N1CCN(C/C=C/c2ccccc2)CC1` (stereo not drawn)?
EBI2 block: 16; CXCR6 block: 1

What do the screens show for `CC(C)(C)OC(=O)C(Cc1ccc(OC(C)(C)C)cc1)NC(=O)CNC(=O)CNC(=O)OCc1ccccc1` (stereo not drawn)?
EBI2 block: -7; CXCR6 block: -4; APJ antagonist: 5; CCR6 antag: 21; APJ ag: 2

What do the screens show for `CCOc1ccc(C(=O)COc2ccc(NC(C)=O)cc2)cc1`?
EBI2 block: 3; CXCR6 block: 0; APJ antagonist: -5; CCR6 antag: 12; APJ ag: -1

Results for COc1cc(OC)c(C2C=CC(=O)CC2)c(OC)c1 (stereo not drawn) ?
EBI2 block: -1; CXCR6 block: 2

Results for COC(=O)c1ccc(N2NC(=O)/C(=C/c3cc(OC)c(O)c(OC)c3)C2=O)cc1 ?
EBI2 block: -9; CXCR6 block: 39; APJ antagonist: 45*; CCR6 antag: 49; APJ ag: -8; APJ antag confirm: 33

What do the screens show for `O=[N+]([O-])C1C(c2ccccc2)C12c1ccccc1-c1ccccc12` (stereo not drawn)?
EBI2 block: -9; CXCR6 block: 0

How did Cc1cc(NC(=O)c2c(F)cccc2F)n(-c2nc3ccccc3[nH]2)n1 do in these assays?
EBI2 block: 15; CXCR6 block: 5; APJ antagonist: 44*; CCR6 antag: 27; APJ ag: -9; APJ antag confirm: 5

What do the screens show for `Fc1ccc(NC(=S)Nc2ccc(Cl)cc2Cl)cc1`?
APJ antagonist: 57*; CCR6 antag: 13; APJ ag: -2; APJ antag confirm: 63*

What do the screens show for `Cc1cc(C)c(OCC(=O)NCCCn2nc(C)cc2C)c(C)c1`?
EBI2 block: 14; CXCR6 block: -5; APJ antagonist: -4; CCR6 antag: 4; APJ ag: -4

Results for Cc1ccc(NC(=O)CSc2nc(O)c(Cc3ccccc3)c(=O)n2-c2ccccc2)cc1 ?
EBI2 block: -7; CXCR6 block: 4; APJ antagonist: 4; CCR6 antag: 8; APJ ag: 2

How did Cc1nn(CCC(=O)NNC(=S)NCC(C)C)c(C)c1Br do in these assays?
EBI2 block: 22; CXCR6 block: 38; APJ antagonist: 77*; CCR6 antag: 53*; APJ ag: -14; APJ antag confirm: 115*

How did N#Cc1cc(N2CCCCC2)c([N+](=O)[O-])cc1C#N do in these assays?
EBI2 block: 4; CXCR6 block: 4; APJ antagonist: -12; CCR6 antag: -9; APJ ag: -1

How did CCn1cc(C(=O)NN)c(=O)c2cc(F)c(N3CCCCC3)cc21 do in these assays?
EBI2 block: 4; CXCR6 block: -11; APJ antagonist: -3; CCR6 antag: 10; APJ ag: -2

Results for CCN(CC)CCCn1c2c(c(SCC(=O)Nc3cc(OC)cc(OC)c3)nc1=O)CCC2 ?
EBI2 block: 3; CXCR6 block: 8; APJ antagonist: 55*; CCR6 antag: 1; APJ ag: -3; APJ antag confirm: 18

What do the screens show for `CC(=O)c1ccc(N=Nc2ccc(N)cc2)cc1`?
EBI2 block: 9; CXCR6 block: 29; APJ antagonist: 46*; CCR6 antag: 47; APJ ag: -5; APJ antag confirm: 49

Results for CCOC(=O)C1=CN(c2cccc(F)c2)C=C(C(=O)OCC)C1c1cc(OC)c(O)c([N+](=O)[O-])c1 ?
EBI2 block: 7; CXCR6 block: 27; APJ antagonist: 44*; CCR6 antag: 49; APJ ag: -4; APJ antag confirm: 23

Results for CCc1noc(C)c1C(=O)NC1CC(C)(C)Cc2c1cnn2-c1ccccc1 (stereo not drawn) ?
EBI2 block: -2; CXCR6 block: 8; APJ antagonist: 41*; APJ ag: -7; APJ antag confirm: 25

Results for CN(C(=O)C1CCN(S(=O)(=O)c2cccs2)CC1)c1ccccc1 ?
EBI2 block: -3; CXCR6 block: 6; APJ antagonist: 7; CCR6 antag: -17; APJ ag: 1

Results for Cc1ccc2nsnc2c1NC(=O)Cc1ccc(Cl)cc1 ?
EBI2 block: 8; CXCR6 block: 8; APJ antagonist: 45*; CCR6 antag: 19; APJ ag: -5; APJ antag confirm: 47

What do the screens show for `NC(=O)c1ccc[n+]([C@H]2O[C@@H](COP(=O)([O-])OP(=O)(O)OC[C@H]3O[C@@H](n4cnc5c(N)ncnc54)[C@H](O)[C@@H]3O)[C@H](O)[C@@H]2O)c1`?
EBI2 block: -3; CXCR6 block: 5; APJ antagonist: 3; CCR6 antag: 5; APJ ag: -1

How did Cc1ccccc1-n1c(Cn2c(=O)sc3ccccc32)nnc1SCC(=O)N1CCOCC1 do in these assays?
EBI2 block: 5; CXCR6 block: -2; APJ antagonist: 52*; CCR6 antag: 5; APJ ag: 0; APJ antag confirm: 19

How did CCc1nc2ccc(C(=O)NCCOc3ccc(OC)cc3)cn2c1N(C)C(=O)Cc1ccccc1 do in these assays?
EBI2 block: 25; CXCR6 block: 4

What do the screens show for `CCN(CC)S(=O)(=O)c1cc(OC)ccc1N=Nc1ccc(O)c2ncccc12`?
EBI2 block: 3; CXCR6 block: 36; APJ antagonist: 43*; CCR6 antag: 55*; APJ ag: -3; APJ antag confirm: 49

What do the screens show for `CC(C)CC(=O)N1CCN(C(=O)c2cccc(F)c2)CC1`?
EBI2 block: -4; CXCR6 block: -4; APJ antagonist: 10; CCR6 antag: -16; APJ ag: 0

How did O=c1ccc2cccc([N+](=O)[O-])c2[nH]1 do in these assays?
EBI2 block: -9; CXCR6 block: -11

Results for Cc1nn(CC(=O)NCCc2cccs2)c(=O)c2cc3ccccc3n12 ?
EBI2 block: -15; CXCR6 block: 1; APJ antagonist: 0; CCR6 antag: 9; APJ ag: -3
